Assay outcomes deposited in PubChem by several laboratories.
Hits are enriched below; roughly 3.8% of the tested compounds scored in any of these assays.
Hep lipid drop = hepatic lipid droplet formation modulation | AML12 mouse hepatocytes, oleate lipid droplets, BODIPY imaging | inhibition, % at 6.5 µM | 240,000 compounds, 0.4% hits | AID 1656;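 active = lipid droplet intensity inhibited by at least 50%, with more than 500 cells counted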
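material = mouse AML12 hepatocyte cell line, fixed after treatment | also added = 100 µM oleic acid challenge | doses = compound at 6.5 µM only | schedule = overnight exposure | technique = Image-based BODIPY and DAPI two-channel analysis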
RGS4 pot = RGS4 potentiation or activation; HEK293 M3R/inducible RGS4, carbachol calcium flux Fluo4; stronger effect = lower value; B-score at 10 µM; 310,000 compounds, 0.92% hits; AID 463111;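 active = B-score of the integrated calcium signal more than 4 SD below the library mean, with starting fluorescence not abnormally high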;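 note: negative B-score means reduced calcium response which marks RGS4 activation or potentiation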
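Assay system: HEK293 FlpIn-TREx cells, stable M3R, doxycycline-inducible RGS4 / Probe or stimulus: carbachol, ECmax concentration / Times: overnight RGS4 induction, 30 min dye load 37 °C, 20 min compound RT / Signal: kinetic calcium fluorescence imaging with Fluo4-AM dye, 2 µM / Measure: Agonist-evoked peak-minus-minimum fluorescence over baseline, integrated ratio, B score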
RGS4 inh = inhibitors of human RGS4. P49798. HEK293 M3R/RGS4 inducible, Fluo-4 calcium flux; stronger effect = higher value; triggered by carbachol at its EC20. B-score at 10 µM. 310,000 compounds, 0.45% hits. AID 463165;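 active = B-score, a plate-corrected calcium signal, over three deviations above library mean, with baseline fluorescence within five deviations of library mean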;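 note: RGS4 expression induced by doxycycline in cells with stable M3 receptor; B-score is computed from the integrated fluorescence ratio over baseline after carbachol; higher B-score means a larger calcium signal and so more RGS4 inhibition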
Target sequence (P49798 whole entry, looked up): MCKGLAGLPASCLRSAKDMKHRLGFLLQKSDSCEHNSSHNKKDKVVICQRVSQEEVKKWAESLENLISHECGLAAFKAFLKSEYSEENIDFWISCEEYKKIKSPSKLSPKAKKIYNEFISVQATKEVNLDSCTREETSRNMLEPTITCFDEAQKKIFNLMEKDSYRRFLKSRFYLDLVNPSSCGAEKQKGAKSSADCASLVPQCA
MrgX1 ag = activates human MrgX1 receptor signaling. MrgX1-HEK293 cells, Fluo-4 calcium fluorescence, agonist mode; stronger effect = higher value. B-score at 10 µM. 310,000 compounds, 0.44% hits. AID 588627;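 active = calcium response B-score plate-corrected fluorescence ratio at least 3 library SD, with starting fluorescence B-score inside 5 SD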
Target sequence (Q96LB2 whole entry, looked up): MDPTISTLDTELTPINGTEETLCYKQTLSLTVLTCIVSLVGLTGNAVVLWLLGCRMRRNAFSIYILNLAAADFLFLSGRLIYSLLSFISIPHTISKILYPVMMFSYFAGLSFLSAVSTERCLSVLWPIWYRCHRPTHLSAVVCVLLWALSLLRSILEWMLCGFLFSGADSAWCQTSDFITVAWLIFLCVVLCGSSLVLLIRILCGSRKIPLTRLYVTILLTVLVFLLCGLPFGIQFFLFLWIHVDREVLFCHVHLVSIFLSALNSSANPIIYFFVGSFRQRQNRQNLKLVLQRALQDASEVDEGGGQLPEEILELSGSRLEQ
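Material: HEK293 cells stably expressing human MrgX1 receptor | Quantity: 15,000 cells per well | Times: Cells plated overnight, dye loaded 0.5 h 37 °C, 0.5 h room temperature | Measured by: Kinetic Fluo-4 NW fluorescence of intracellular calcium | Control set: Positive and negative controls per plate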
MrgX1 PAM = allosterically activates human MrgX1 receptor signaling | Q96LB2 | MrgX1-HEK293, Fluo-4 calcium flux, FDSS; stronger effect = higher value | B-score at 10 µM | 310,000 compounds, 0.63% hits | AID 588675;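 active = plate-corrected calcium response at least 3 library SD above typical, normal starting fluorescence, not activating the receptor alone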;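 note: compound read alongside a low EC10 to EC30 dose of BAM8-22 agonist; peak minus trough fluorescence over baseline measured at the second addition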
MrgX1 antagonist = blocks BAM8-22 activation of human MrgX1 receptor; Q96LB2; MRGX1-HEK293 calcium flux, Fluo-4, BAM8-22 antagonism; stronger effect = lower value; B-score at 10 µM; 310,000 compounds, 1.3% hits;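 active = calcium-response B-score plate-corrected more than 3 library SD below zero, starting fluorescence within 5 deviations, no agonist response on first addition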;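 note: peak minus trough fluorescence over baseline after final BAM8-22 challenge near maximal dose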
* marks the source's active call; other numbers are inactive results.

`CCOC(=O)CCc1c(C(=O)OCC)[nH]c(CC)c1C(=O)OCc1ccccc1` gave Hep lipid drop -16, RGS4 pot -7.5*, RGS4 inh inactive, MrgX1 ag inactive, MrgX1 PAM inactive and MrgX1 antagonist inactive.
`O=C(NCCCSc1ccccc1)c1cc(Br)ccc1O` gave Hep lipid drop -6, RGS4 pot inactive, RGS4 inh inactive, MrgX1 ag inactive, MrgX1 PAM inactive and MrgX1 antagonist inactive.
`N#Cc1cc(N)ccc1Sc1ccc(Cl)cc1` gave RGS4 pot -7*, RGS4 inh inactive, MrgX1 ag inactive, MrgX1 PAM inactive and MrgX1 antagonist inactive.
Screening COC(=O)c1ccc(NC(=O)c2ccccc2-c2ccccc2C(=O)O)cc1 returned RGS4 pot inactive, RGS4 inh inactive, MrgX1 ag inactive, MrgX1 PAM inactive and MrgX1 antagonist inactive.
For O=C(CN1CCCCC1)N1CCCc2ccccc21 the results were Hep lipid drop -15, RGS4 pot inactive, RGS4 inh inactive, MrgX1 ag inactive, MrgX1 PAM inactive and MrgX1 antagonist inactive.
For CCOc1ccc(S(=O)(=O)Nc2ccc(C(=O)NCC(C)(C)N3CCOCC3)cc2)cc1 the results were RGS4 pot inactive, RGS4 inh inactive, MrgX1 ag inactive, MrgX1 PAM inactive and MrgX1 antagonist -4.9*.
`Cc1cc(N2CCCC2)ccc1/C=C1\NC(=S)N(C)C1=O` gave Hep lipid drop 14, RGS4 pot inactive, RGS4 inh inactive, MrgX1 ag 44*, MrgX1 PAM inactive and MrgX1 antagonist inactive.
CC1CN(S(=O)(=O)c2ccc(C(=O)Nc3nnc(-c4ccc5c(c4)CCCC5)o3)cc2)CC(C)O1 (configuration not stated) was read as RGS4 pot -7.3*, RGS4 inh inactive, MrgX1 ag inactive, MrgX1 PAM inactive and MrgX1 antagonist inactive.
For COc1ccc(/C=C/C(=O)C2CC2)cc1COc1c(C)cccc1C the results were Hep lipid drop 2, RGS4 pot -8.5*, RGS4 inh inactive, MrgX1 ag inactive, MrgX1 PAM inactive and MrgX1 antagonist inactive.
CCCN(C(=O)CSCc1ccccc1C)c1c(N)n(Cc2ccccc2)c(=O)[nH]c1=O was read as RGS4 pot inactive, RGS4 inh inactive, MrgX1 ag inactive, MrgX1 PAM inactive and MrgX1 antagonist -7.2*.
`O=C(Nc1cccc(F)c1)/C(=C\c1cccnc1)NC(=O)c1cccs1` gave RGS4 pot inactive, RGS4 inh inactive, MrgX1 ag inactive, MrgX1 PAM inactive and MrgX1 antagonist -5.5*.
For CCOC1=C/C(=C/c2c(N)n3nc(CC(=O)N4CCCC4)sc3nc2=O)C=CC1=O the results were Hep lipid drop 15, RGS4 pot inactive, RGS4 inh inactive, MrgX1 ag 31*, MrgX1 PAM inactive and MrgX1 antagonist inactive.
Cc1cc(C)nc(OC(=O)c2ccc(Cl)cc2Cl)n1 was read as Hep lipid drop -49, RGS4 pot -7.3*, RGS4 inh inactive, MrgX1 ag inactive, MrgX1 PAM inactive and MrgX1 antagonist inactive.
For O=C(NCCCN1CCOCC1)C(=O)N/N=C/c1ccccc1O the results were Hep lipid drop -1, RGS4 pot inactive, RGS4 inh inactive, MrgX1 ag inactive, MrgX1 PAM inactive and MrgX1 antagonist inactive.
CC(=O)Nc1nnc(COc2ccccc2)s1 was read as Hep lipid drop -8, RGS4 pot inactive, RGS4 inh inactive, MrgX1 ag inactive, MrgX1 PAM inactive and MrgX1 antagonist inactive.
Screening O=C(CN1C(=O)C2C3C=CC(C3)C2C1=O)Nc1ccc2c(c1)OCCO2 (configuration not stated) returned RGS4 pot inactive, RGS4 inh inactive, MrgX1 ag inactive, MrgX1 PAM inactive and MrgX1 antagonist inactive.
`C=CCN1C(c2cccc(C(F)(F)F)c2)=CS/C1=C(/C#N)c1nnc(N2CCOCC2)n1-c1ccccc1` gave Hep lipid drop 11, RGS4 pot inactive, RGS4 inh inactive, MrgX1 ag 45*, MrgX1 PAM inactive and MrgX1 antagonist inactive.
Cc1ccc(OCCn2c(=O)n(C)c3ccccc32)cc1 was read as Hep lipid drop -11, RGS4 pot -7.2*, RGS4 inh inactive, MrgX1 ag inactive, MrgX1 PAM inactive and MrgX1 antagonist inactive.
O=C(OCc1cccc(F)c1)c1cc2ccccc2cc1O was read as Hep lipid drop 7, RGS4 pot inactive, RGS4 inh inactive, MrgX1 ag inactive, MrgX1 PAM inactive and MrgX1 antagonist inactive.
`O=C(COc1ccc(Cl)cc1Cl)Nc1ccc(CN2CCCCC2)cc1` gave Hep lipid drop 3, RGS4 pot -7.1*, RGS4 inh inactive, MrgX1 ag inactive, MrgX1 PAM inactive and MrgX1 antagonist inactive.
`Cc1c(O)c(CN2CCCC2)cc2c1oc(=O)c1ccccc12` gave RGS4 pot inactive, RGS4 inh inactive, MrgX1 ag inactive, MrgX1 PAM inactive and MrgX1 antagonist inactive.
`Cc1cc(C(=O)COc2ccccc2Cl)c(C)n1-c1ccc2c(c1)OCO2` gave Hep lipid drop 0, RGS4 pot -7.5*, RGS4 inh inactive, MrgX1 ag inactive, MrgX1 PAM inactive and MrgX1 antagonist inactive.
Screening Cc1nn(Cc2ccccc2Cl)c(C)c1NC(=O)/C=C/c1cnn(C)c1 returned RGS4 pot inactive, RGS4 inh inactive, MrgX1 ag inactive, MrgX1 PAM inactive and MrgX1 antagonist -4.6*.
`Cc1sc2ncnc(NCC3(N4CCOCC4)CCCCC3)c2c1C` gave Hep lipid drop 15, RGS4 pot inactive, RGS4 inh inactive, MrgX1 ag inactive, MrgX1 PAM inactive and MrgX1 antagonist inactive.
`COc1ccc(OCC(O)CNS(=O)(=O)c2cccc(Cl)c2)cc1` (configuration not stated) gave Hep lipid drop -31, RGS4 pot inactive, RGS4 inh inactive, MrgX1 ag inactive, MrgX1 PAM inactive and MrgX1 antagonist inactive.
Screening CCCCNC(=O)CC(=O)Nc1ccccc1C(=O)O returned RGS4 pot inactive, RGS4 inh inactive, MrgX1 ag inactive, MrgX1 PAM inactive and MrgX1 antagonist inactive.
